Hits are enriched below; roughly 1.1% of the tested compounds scored in any of these assays.
NR2E3 ag-1 = activates human NR2E3 receptor | Q9Y5X4 | CHO-S Gal4-NCOR/VP16-NR2E3 two-hybrid, luciferase | inhibition of corepressor binding, % at 3.98 µM | 0.35% of 360,000 active | AID 602229;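 active means inhibition above the mean of all tested compounds plus 3 SD, cut at about 70% in these data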;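 further: 0% = DMSO with NR2E3 transfected cells and 100% = cells lacking NR2E3 construct; higher means lower luciferase signal from less NR2E3 corepressor binding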
DAGLB inhibitor = diacylglycerol lipase beta (human) inhibition; 0.059% of 340,000 active; inhibition, % at 5.17 µM; HEK293T DAGLB membrane lysate, EnzChek fluorogenic substrate; Q8NCG7; in the data active means inhibition above about 34%;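 further: 0% = enzyme with vehicle and 100% = wells lacking enzyme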
Target sequence (Q8NCG7 whole entry, looked up): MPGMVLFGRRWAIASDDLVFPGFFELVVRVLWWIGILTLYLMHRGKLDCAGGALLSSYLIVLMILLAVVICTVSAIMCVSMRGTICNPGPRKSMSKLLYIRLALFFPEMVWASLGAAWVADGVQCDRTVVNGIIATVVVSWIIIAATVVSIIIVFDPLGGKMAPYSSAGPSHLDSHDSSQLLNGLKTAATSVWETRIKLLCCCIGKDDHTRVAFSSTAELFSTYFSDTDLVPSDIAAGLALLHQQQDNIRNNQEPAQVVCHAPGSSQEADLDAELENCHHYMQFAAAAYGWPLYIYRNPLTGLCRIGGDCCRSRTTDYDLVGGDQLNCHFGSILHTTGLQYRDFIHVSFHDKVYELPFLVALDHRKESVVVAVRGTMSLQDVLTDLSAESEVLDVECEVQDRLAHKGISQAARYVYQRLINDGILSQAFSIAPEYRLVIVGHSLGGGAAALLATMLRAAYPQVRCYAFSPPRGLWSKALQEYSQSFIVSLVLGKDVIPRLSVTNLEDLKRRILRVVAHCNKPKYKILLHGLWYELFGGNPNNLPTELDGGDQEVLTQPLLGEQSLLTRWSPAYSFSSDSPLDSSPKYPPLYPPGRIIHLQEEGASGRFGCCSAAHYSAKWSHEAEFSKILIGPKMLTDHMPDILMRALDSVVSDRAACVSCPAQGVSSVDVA
Vif inh = blocks HIV Vif function; 0.35% of 340,000 active; AID 602346; inhibition, % at 7.49 µM; HEK293T cells, Vif self-association by quenched fluorescence, imaging, 24 h; in the data active means inhibition above about 50%, passing the limit was not always enough
core dimer inh = blocks dimerization of HCV core protein | TR-FRET GST/Flag-core106 dimerization, 1536-well | inhibition, % at 5 µM | 0.33% of 300,000 active;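 active means inhibition above the mean of all tested compounds plus 3 SD, set per screening campaign, cut at about 45% in these data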
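System: GST/Flag-tagged HCV core106 proteins. Incubation: compound-protein-antibody incubation 4 h at 22.5 °C. Technique: HTRF with 340 nm excitation, 617/671 nm emission. Medium: KF-containing HEPES buffer, pH 7.45, DTT, CHAPS, BSA. Read-out: inhibition (%) from 671 over 617 nm ratio. Also added: Eu(K)-anti-GST 90 ng/mL plus XL665-anti-Flag 1 µg/mL.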
MT1-MMP act inh = blocks activation of human MT1-MMP; P50281; HT1080 RFP-PRO-GFP cells, GFP/RFP ratio fluorescence, overnight; percent of plate control window, DMSO zero; GFP/RFP ratio change, % at 20 µM; 0.061% of 360,000 active; AID 651647;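 active means GFP/RFP ratio change of at least 30% with cell ATP level not reduced by more than half and red fluorescence within 50% of control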
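Assay system: HT1080 RFP-PRO-GFP cells | Dosing: 20 µM single dose, 1% DMSO | Incubation: Cells overnight before dosing, compound overnight, 37 °C, 5% CO2 | Evaluation: GFP/RFP fluorescence ratio | Control set: DMSO-only wells and HT1080 RFP-L50D-GFP cell wells as references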
NR2E3 ag-2 = agonists of human nuclear receptor NR2E3. Q9Y5X4. GST-NR2E3/biotin-RetCOR TR-FRET, 1536-well. inhibition of corepressor binding, % at 4.78 µM. 0.12% of 320,000 active. AID 2300;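 active means percent inhibition above the cutoff of mean plus 3 SD of all tested compounds, set per screening campaign, cut at about 20% in these data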;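 further: 0% = DMSO wells and 100% = biotin wells as full block of FRET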
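system = GST-tagged NR2E3 plus biotinylated RetCOR corepressor | input = 1.35 nM GST-NR2E3 | also added = 7 nM biotin-RetCOR | schedule = 5 h incubation at 4 °C | measured by = TR-FRET with europium anti-GST and streptavidin-D2, 340 nm excitation | read-out = percent loss of FRET ratio relative to control wells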
NR2E3 ag confirm = confirmation of human NR2E3 nuclear receptor agonists. cell-free NR2E3 corepressor release, TR-FRET, 5 h. activation (reported as inhibition), % at 3.98 µM. 39% of 360 active. shares compounds with NR2E3 ag-2. AID 2379; in the data active means activation above about 20%
PPARg-NCOR2 ag = releases PPARgamma from NCOR2 in NR2E3 counter-screen. 45% of 360 active. shares compounds with NR2E3 ag-2. TR-FRET PPARg-NCOR2 coregulator interaction, biochemical. inhibition, % at 3.98 µM. AID 504787; in the data active means inhibition above about 20%;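 further: 0% = DMSO vehicle and 100% = wells without protein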
Starred values were filed as active, the others as inactive; ? = inconclusive; nt = no result given; + = active, no number.

SMILES	NR2E3 ag-1	DAGLB inhibitor	Vif inh	core dimer inh	MT1-MMP act inh	NR2E3 ag-2	NR2E3 ag confirm	PPARg-NCOR2 ag
O=c1ccn(C2CCCO2)c(=O)[nH]1 (stereo unspecified)	-5.4	-1.6	4.0	nt	1.0	nt	nt	nt
COCCCN1C(=O)C(CC(=O)NC(c2ccccc2)c2ccccc2)CC(C(=O)N(C(C)C)C(C)C)=C1C (stereo unspecified)	0.7	nt	-0.8	nt	0.5	nt	nt	nt
CCc1cccc(NC(=O)Cn2c(=O)c3cccn3c3ccccc32)c1	-4.0	-3.4	7.7	3.3	1.1	26.1*	10.4	11.6
COc1ccc(-c2cc(C(F)(F)F)n3nc(C(=O)NCc4ccco4)c(Cl)c3n2)cc1	-9.3	-3.6	157.0*	29.4	-3.1	-2.6	nt	nt
O=C(C1=C(O)C(=O)N(CCCn2ccnc2)C1c1cccc(Br)c1)c1ccco1 (stereo unspecified)	3.2	-1.5	-5.4	10.2	-0.4	34.3*	-0.2	-0.5
COc1ccc(C(=O)/C=C2\Sc3ccccc3N2C)cc1	-152.5	nt	-5.7	-20.5	1.5	-2.4	nt	nt
CC(=O)c1sc2nc(SCC(=O)NCCc3ccccc3)[nH]c(=O)c2c1C	9.8	-1.4	-4.9	13.7	8.4	31.7*	13.3	19.8*
N#C/C(=C\Nc1ccc2cn[nH]c2c1)c1nc(-c2ccc(Cl)cc2)cs1	-17.8	-1.1	-3.9	12.0	-85.0	0.9	nt	nt
O=c1ccc2cc(S(=O)(=O)N3CCN(c4ccccc4F)CC3)ccc2o1	-5.7	0.3	-12.3	13.3	3.5	3.7	nt	nt
CC1CN(S(=O)(=O)c2cccc(C(=O)N3CCC(C(N)=O)CC3)c2)CC(C)O1 (stereo unspecified)	5.2	-0.7	53.2*	nt	1.2	nt	nt	nt
CCc1nc2ccc(C(=O)NCCCN3CCCC3=O)cn2c1N(CC)Cc1cccc(Br)c1	5.0	nt	-16.4	nt	-3.3	nt	nt	nt
C=CCn1c(NS(=O)(=O)c2ccccc2)c(S(=O)(=O)c2ccc(C)cc2)c2nc3ccccc3nc21	12.4	-0.6	-8.3	18.9	0.8	43.8*	10.1	88.4*
COc1ccc(C(CNC(=O)COc2cccc(C(F)(F)F)c2)N2CCCC2)cc1 (stereo unspecified)	5.0	0.6	-12.0	nt	9.3	31.6*	-0.4	-6.2
Cc1ccc(OCCCC(=O)Nc2nc3ccccc3[nH]2)cc1	5.3	0.6	-10.8	-2.2	1.5	1.8	nt	nt
COc1ccc2[nH]cc(CCNC(=O)Cc3ccc(F)cc3)c2c1	-1.1	-3.5	4.6	4.2	1.3	-1.5	nt	nt
CCn1c(SCC(=O)Nc2sc3c(c2C#N)CCCC3)nnc1-c1ccco1	-3.6	-1.0	6.7	9.3	-0.2	0.0	nt	nt
CC(C)C1Cc2ccccc2-c2[nH]c(=S)[nH]c(=O)c21 (stereo unspecified)	9.8	nt	0.7	8.8	2.7	20.3*	21.0*	26.2*
CCS(=O)(=O)c1nc(S(=O)(=O)c2ccc(Cl)cc2)c(N2CCc3ccccc3C2)s1	-42.8	-6.6	-3.6	3.9	-7.1	-1.0	nt	nt
COc1ccccc1C1=NOC(C)(c2nnc(Cc3ccccc3)o2)C1 (stereo unspecified)	2.3	-0.9	nt	-0.6	3.4	-0.8	nt	nt
C=CCOc1ccc(/C(O)=C2\C(=O)C(=O)N(CCOC)C2c2cccnc2)cc1 (stereo unspecified)	21.7	0.4	7.6	0.3	-2.1	20.6*	5.0	4.2
COc1ccc(-n2c(=S)[nH]c3c(oc4ccccc43)c2=O)cc1	-34.8	1.3	-5.7	5.2	2.9	52.9*	38.7*	37.6*
CCC(CC)n1c(C)cc(=O)n1C(CC)CC	14.7	-0.5	6.1	nt	2.3	nt	nt	nt
CCN1C(=S)SC(=O)C1=C1C=C(C)N(CCO)C(C)=C1	-134.9	4.8	+	-28.8	-26.9	-5.1	nt	nt
O=C(C=Cc1ccccn1)c1ccccc1O	-50.2	-2.2	23.5	nt	2.8	nt	nt	nt
COc1cc(-c2coc3c(C(=O)NCc4ccc(N(C)C)cc4)cccc23)ccc1O	-111.3	nt	-1.2	nt	1.3	nt	nt	nt
SMILES	NR2E3 ag-1	DAGLB inhibitor	Vif inh	core dimer inh	MT1-MMP act inh	NR2E3 ag-2	NR2E3 ag confirm	PPARg-NCOR2 ag
CN(CC(=O)NCCC1=CCCCC1)S(=O)(=O)c1ccc2c(c1)c(=O)n(C)c(=O)n2C	3.9	-2.0	nt	13.6	-0.2	24.5*	-4.9	-6.1
O=C(O)CC(C(=O)O)N1C(=O)/C(=C/C=C/c2ccco2)SC1=S (stereo unspecified)	-44.5	-0.4	8.0	-12.1	1.8	39.0*	35.6*	-5.9
Cc1ccc(S(=O)(=O)C(NC(=O)c2ccccc2)=C(Cl)Cl)cc1	21.7	-1.7	?	13.6	-0.1	0.1	nt	nt
COc1ccc(C(c2c(C)[nH]n(-c3ccccc3)c2=O)c2c(C)[nH]n(-c3ccccc3)c2=O)cc1OC	-15.6	13.9	-4.4	-3.2	21.6	29.7*	-11.8	38.9*
CC(=O)Nc1ccc(S(=O)(=O)Nc2nc3cc4c(cc3nc2Cl)OCCO4)cc1	-22.7	-0.5	-1.0	-1.1	-6.6	19.0	nt	nt
NC(=O)c1cc[n+](CC2=C(C(=O)O)N3C(=O)[C@@H](NC(=O)C(c4ccccc4)S(=O)(=O)[O-])[C@H]3SC2)cc1 (stereo partly specified)	-24.1	-1.4	-12.2	11.3	-6.8	23.3*	4.6	2.1
Cc1c(N2C(=O)c3ccc4c5c(ccc(c35)C2=O)CC4)c(=O)n(-c2ccccc2)n1C	-7.5	0.4	10.9	81.7*	-3.4	20.6*	25.6*	13.8
O=C1NC[C@H](CC2CCCCC2)N(CCc2cccc(F)c2)C1=O	12.7	-2.4	8.2	-5.0	11.0	3.0	nt	nt
Nc1ccc2c(c1)C(O)c1cccc(C(=O)O)c1-2 (stereo unspecified)	-2.1	-1.4	-0.9	nt	0.0	nt	nt	nt
C=CCSc1nc(-c2ccccc2)c(C#N)c(=O)[nH]1	-5.8	4.5	nt	0.7	13.6	21.7*	16.3	41.1*
COc1cccc(/C=N/n2c(N)c(S(=O)(=O)c3cccs3)c3nc4ccccc4nc32)c1OC	-1.5	-2.0	0.2	11.5	2.4	-0.9	nt	nt
O=C(O)CCCN1C(=O)/C(=C/C=C/c2ccco2)SC1=S	-12.4	6.5	-13.4	74.5*	4.4	32.4*	-5.7	20.0*
CNc1cc(C)nc(-n2nc(C)cc2C)n1	-14.2	-0.6	19.7	-0.2	4.6	-1.9	nt	nt
CC1=NN(Cc2ccccc2)C(=O)C1	-17.1	2.2	2.8	-7.3	-5.0	19.6*	-8.2	-10.1
CCOC(=O)Cc1csc(-n2sc3ccccc3c2=O)n1	-29.8	2.5	-2.0	59.1*	-2.8	32.0*	17.9	22.1*
CCOC(=O)N1CCN(C(=O)c2ccc(NS(=O)(=O)c3ccc(C)cc3)cc2)CC1	7.9	-1.0	-13.4	-14.3	-0.2	3.0	nt	nt
CCOC(=O)CCCc1sc(N)nc1-c1[nH]c(=O)[nH]c1C	-15.9	-0.7	-3.5	-9.9	-0.6	47.9*	11.8	-2.6

Screening data from PubChem BioAssay.
